Screening results deposited in PubChem by several laboratories.
Arrestin-AP2 inh = blocks beta-arrestin peptide binding to AP2 adaptin | inhibition, % at 10 µM | 0.31% of 340,000 active | FITC-arrestin peptide / GST-AP2 beads, flow cytometry; AP2 beta2 appendage carries R879A mutation;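 active = inhibition above a set limit, near 3 SD of compounds lacking own fluorescence, cut at about 54% in these data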;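 note: plate controls were DMSO wells for no effect and 5 µM unlabelled arrestin peptide for full effect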
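System: GST-AP2 R879A glutathione beads | Also added: FITC-arrestin peptide, 50 nM | Times: 12 min plus 1 h, RT | Signal: Bead flow cytometry, FITC channel | Buffer or medium: PBS with 0.05% Tween 20 and 0.1% BSA | Read-out basis: Percent drop in bead-associated FITC signal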
ADAM10 inh = inhibitors of human ADAM10; recombinant ADAM10, EDANS/DABCYL FRET peptide cleavage, 3 h; inhibition, % at 7 µM; 0.62% of 370,000 active; AID 720582;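 active = inhibition above a per-campaign cutoff equal to the mean of compounds falling between control-based bounds plus 3 SD, cut at about 20% in these data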;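 note: 0% = DMSO wells while the 100% control is not disclosed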
NRP1-CendR mod = modulators of CendR peptide binding to human neuropilin-1 | O14786 | AID 602438 | 0.85% of 360,000 active | inhibition, % at 25 µM | FAM-RPARPAR peptide binding to NRP-1, fluorescence polarization;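 active = inhibition or corrected inhibition above about 18%, plus a signal ratio from 0.5 to 1.5, limit read from the data, passing the limit was not always enough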
Target sequence (O14786 whole entry, looked up): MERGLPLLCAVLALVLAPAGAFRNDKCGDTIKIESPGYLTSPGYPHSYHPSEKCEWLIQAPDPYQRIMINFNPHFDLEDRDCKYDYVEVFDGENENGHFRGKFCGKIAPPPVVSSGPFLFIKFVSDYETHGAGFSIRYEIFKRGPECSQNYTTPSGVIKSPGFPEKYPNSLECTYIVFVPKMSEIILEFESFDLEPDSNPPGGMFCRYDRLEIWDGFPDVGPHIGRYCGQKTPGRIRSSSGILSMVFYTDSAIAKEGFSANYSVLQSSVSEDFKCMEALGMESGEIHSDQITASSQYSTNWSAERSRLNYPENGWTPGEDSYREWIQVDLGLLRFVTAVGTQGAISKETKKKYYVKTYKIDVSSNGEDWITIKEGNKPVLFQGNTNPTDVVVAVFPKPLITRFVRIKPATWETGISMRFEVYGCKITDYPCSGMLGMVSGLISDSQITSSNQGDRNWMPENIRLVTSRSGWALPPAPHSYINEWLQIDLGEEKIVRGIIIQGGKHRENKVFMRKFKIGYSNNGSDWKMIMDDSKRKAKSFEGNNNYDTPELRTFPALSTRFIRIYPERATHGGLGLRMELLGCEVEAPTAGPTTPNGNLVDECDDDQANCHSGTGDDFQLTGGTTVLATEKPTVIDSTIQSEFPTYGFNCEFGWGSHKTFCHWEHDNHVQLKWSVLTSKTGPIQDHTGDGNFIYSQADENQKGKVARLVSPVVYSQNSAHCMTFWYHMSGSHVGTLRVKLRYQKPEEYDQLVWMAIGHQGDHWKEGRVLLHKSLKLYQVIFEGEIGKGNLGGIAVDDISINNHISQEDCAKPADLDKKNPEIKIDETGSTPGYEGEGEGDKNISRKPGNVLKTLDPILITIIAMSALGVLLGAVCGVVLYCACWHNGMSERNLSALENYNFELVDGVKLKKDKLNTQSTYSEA
FAS TE block = blocks the thioesterase domain of human fatty acid synthase; 0.67% of 360,000 active; recombinant FAS-TE, OMFH fluorogenic substrate, fluorescence endpoint; AID 602261; inhibition, % at 15 µM;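 active = compounds whose normalised, plate-corrected inhibition of enzyme fluorescence in the single-dose primary screen is 50% or more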;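 note: 0% = DMSO with enzyme and 100% = substrate without enzyme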
ADAM17 inh = ADAM17 inhibition, QFRET primary screen; P78536; recombinant ADAM17, EDANS/DABCYL FRET peptide cleavage; inhibition, % at 6.95 µM; 0.83% of 370,000 active;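 active = inhibition above the mean of compounds lying between control limits plus 3 SD, set per campaign, cut at about 8.5% in these data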;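 note: 0% = DMSO-only wells as the low control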
CaV13 ICDI inh = Primary screen for inhibitors of IQ motif and Ca2+-dependent inactivation inhibitor domain binding in CACNA1D, Förster resonance energy transfer in living cells, … | inhibition, % at 12.3 µM | HEK cells, CFP/YFP FRET ICDI-IQ, plate reader, 10 min; percent FRET-ratio fall versus neutral wells | 0.098% of 340,000 active | AID 743397;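 active = mean replicate inhibition of at least 30% and at least 1% of replicates passing that level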;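 note: 0% = median of the neutral control wells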
* marks the source's active call; other numbers are inactive results; i = inactive; / = no result given; ! = a repeat was not active. Rows were chosen to be rich in hits. Some 2.9% of all compounds tested hit in one or more screens of this group.

SMILES | Arrestin-AP2 inh | ADAM10 inh | NRP1-CendR mod | FAS TE block | ADAM17 inh | CaV13 ICDI inh
CCCCCn1c(=O)[nH]c2cc(C(=O)NCCCN3CCC(C)CC3)ccc2c1=O | 1.2 | -49.5 | 28.0* | -5.5 | -16.2 | -4.1
O=C1C2C3c4ccccc4C(c4ccccc43)[C@@H]2C(=O)N1c1nc(-c2ccccc2)cs1 (stereo not given in full) | 1.4 | 0.2 | -4.5 | 52.5* | 3.5 | -4.9
c1ccc2c(c1)OCC(c1nnc3n1-c1ccccc1SC3)O2 (stereo not given) | 0.1 | -0.4 | 45.0* | -2.6 | 0.3 | /
CC1=CC(C)(C)[N+](C)(C)c2ccc(C)cc21 | -6.0 | -0.8 | 38.2* | -4.9 | 0.5 | -4.3
CC1(C(=O)NS(=O)(=O)c2ccc(F)cc2F)CCN1C(=O)c1ccc(C2CCCCC2)cc1 (stereo not given) | / | -2.7 | 6.9 | -2.6 | -0.9 | -6.3
COc1ccc(OC)c(NC(=O)C2CC(=O)N(c3ccc(Br)cc3)C2)c1 (stereo not given) | 8.4 | -6.0 | 25.7* | 2.1 | -3.4 | /
COc1ccc(CCN=Cc2c(C)[nH]n(-c3ccc([N+](=O)[O-])cc3)c2=O)cc1OC | -6.7 | -2.9 | 5.3 | -7.4 | -2.0 | 2.8
COc1ccc(Cn2c(C3CC3)nc3ccc(NC(=O)c4cccnc4)cc3c2=O)cc1 | -4.4 | / | 32.5* | -0.1 | / | /
CC1(C)CC(=O)C2=C(C1)OC(N)=C(C#N)[C@@H]2c1ccccc1[N+](=O)[O-] | -12.8 | -251.6 | 47.9 | -7.9 | -66.1 | 178.8*
CCOC(=O)[C@@]12CCCC3=C1N(CCC3)C(=O)[C@H]2CC(=O)N1CCN(C(=O)c2ccco2)CC1 | / | -2.2 | / | / | 0.6 | /
O=C(N[C@H](Cc1ccccc1)C(=O)O)[C@H]1O[C@@H](n2ccc(=O)[nH]c2=O)[C@H](O)[C@@H]1O | / | -16.1 | / | / | -6.6 | -10.3
CCC(C)[C@@H](NC(=O)OC(C)(C)C)c1nnc(S(=O)(=O)Cc2cccc(C)c2)o1 (stereo not given in full) | 1.3 | 3.7 | 14.9 | 60.0* | -0.5 | -3.1
O=C(NNC(=O)c1csc(N2CCOCC2)n1)c1ccc(=O)[nH]c1 | 12.7 | -9.7 | 24.7* | -10.0 | -1.9 | -4.5
Cc1cccc(NC(=O)Nc2nnc([C@@H]3C[C@H](O)[C@@H](CO)O3)s2)c1 | / | -15.5 | 1.0 | -6.8 | -4.9 | -5.8
O=C1CCc2cc(S(=O)(=O)NC(Cc3ccccc3)C(=O)NCCC3=CCCCC3)ccc2N1 (stereo not given) | -4.4 | -9.9 | 17.3 | 13.4 | -2.1 | 65.7*
COc1ccc(CCNC(=O)c2ccc(Cl)c(S(=O)(=O)N(C)c3ccccc3)c2)cc1 | 4.3 | 13.4 | 23.0* | 23.2 | 6.6 | -4.2
NCCc1cnc[nH]1 | -3.4 | -11.2 | 19.2*! | -4.4 | -8.2 | -4.4
Cn1cc([N+](=O)[O-])c(C(=O)Nc2cc(Oc3ccccc3)cc([N+](=O)[O-])c2)n1 | -1.8 | 4.1 | -4.7 | 18.7 | 1.5 | 1.0
O=[N+]([O-])c1ccccc1C=NN1CCCCCC1 | -3.9 | -9.0 | 10.5 | 7.3 | 0.0 | -17.1
COc1ccc(S(=O)(=O)N2CCOCC2)cc1NC(=O)c1cccc(Cl)c1 | -1.5 | 7.3 | 6.2 | 0.1 | 0.4 | -6.0
COc1ccc(C2CC(C(F)(F)F)n3nc(CO)c(Cl)c3N2)cc1OC (stereo not given) | -2.4 | -2.3 | -1.2 | -9.6 | -7.4 | -3.9
CCOC(=O)c1ccc(N2CCN(C(=O)c3ccccc3)CC2)c(NC(=O)c2ccco2)c1 | -4.3 | 1.1 | 31.3* | 8.7 | 1.6 | -15.1
COc1ccc(-n2c(=O)[nH]cc(C(=O)Nc3ccc4c(c3)OCCO4)c2=O)cc1OC | -11.2 | -1.9 | -3.5 | -5.2 | -4.2 | -1.7
Cc1cccc(-c2noc(CSc3ccccc3)n2)c1 | 0.4 | 12.0 | 30.7* | 20.5 | 4.7 | -5.0
Cc1ccccc1NS(=O)(=O)c1ccc(NC(=O)CSCc2ccc(Br)cc2)cc1 | 4.1 | 32.3* | -0.3 | 39.4 | 15.3* | /
SMILES | Arrestin-AP2 inh | ADAM10 inh | NRP1-CendR mod | FAS TE block | ADAM17 inh | CaV13 ICDI inh
Cn1c(OCc2ccco2)nc2c1c(=O)n(Cc1ccc(Cl)c(Cl)c1)c(=O)n2C | 80.6* | / | -12.7 | 2.6 | / | /
O=C(C(c1ccccc1)C(O)c1ccccc1)N1CCOCC1 (stereo not given) | -12.4 | -12.6 | 4.0 | -9.7 | -4.0 | -6.6
CCCCCc1ccc(CC(=O)O)cc1 | 2.6 | 0.3 | 38.4* | -2.9 | -5.2 | -5.6
CC(C)(C)NC(=O)C(c1ccc(-c2ccccc2)cc1)N(C[C@H]1CC[C@@H]([C@@H]2CC[C@H](CO)O2)O1)C(=O)c1ccc(-c2ccccc2)cc1 (stereo not given in full) | -13.1 | / | 3.8 | 29.7 | / | /
CCc1nnc(NC(=O)c2oc3ccccc3c2COC(C)C)s1 | -6.8 | -6.2 | 11.9 | 1.9 | -2.0 | -5.1
O=C1/C(=C\c2c(NCCOCCO)nc3ccccn3c2=O)SC(=S)N1Cc1ccco1 | 4.7 | -103.6 | -67.8 | -34.3 | -30.8 | -34.3
COC(=O)[C@]12C[C@H](CC(=O)N3CCOCC3)C(=O)N(Cc3ccc(Cl)cc3Cl)C1=C[C@H](C1CCCC1)O[C@@H]2C | / | 12.4 | / | / | 6.6 | /
Cn1c(=O)c2[nH]c(CCCc3ccc([N+](=O)[O-])cc3)nc2n(C)c1=O | -6.5 | -57.4 | 30.0* | -6.2 | -14.9 | -4.1
CC(C)C[C@@H]1Cc2[nH][nH]c(=O)c2[C@H](C(C)C)O1 | / | -12.4 | -5.1 | -18.7 | -4.6 | -6.8
Cc1ccc(S(=O)(=O)Nc2ccc3[nH]ccc3c2)cc1 | 6.6 | 17.5 | 0.8 | -2.6 | 1.8 | -3.8
O=C(NCc1cccs1)c1ccc(Cl)c(S(=O)(=O)N2CCOCC2)c1 | / | 4.0 | 30.8* | -7.7 | 4.8 | -6.6
O=[N+]([O-])c1ccccc1C=Nn1c(-c2cc(-c3ccccc3)n[nH]2)n[nH]c1=S | / | -8.0 | / | / | -3.2 | /
C[C@H](CO)N1C[C@H](C)[C@H](CN(C)S(=O)(=O)c2cccc(C#N)c2)OCc2cnnn2CCCC1=O | / | -2.0 | -8.6 | -5.9 | -1.4 | -4.9
COc1ccc(NS(=O)(=O)c2csc(C(=O)N3CCCC3)c2)c(OC)c1 | 6.5 | 7.4 | 19.1* | -4.5 | -3.1 | -5.1
COc1cc(NC(C)CCCNC(C)C)c2ncccc2c1OC (stereo not given) | 4.1 | -16.8 | 24.0* | -6.7 | -6.7 | -7.9
COC(=O)CCC(=O)OC1(C)C(=O)C=C2C=C(C3CC3)N(CCCOC(C)C)C=C2C1=O (stereo not given) | 12.2 | / | 19.8 | -11.8 | / | /
COc1ccc(CCn2c(=N)c(S(=O)(=O)c3ccccc3)cc3c(=O)n4ccccc4nc32)cc1 | -7.9 | -18.9 | -18.1 | 22.6 | -10.6 | -2.8
CCN1CCS/C1=C/C=C/C1=[N+](CC)CCS1 | -9.2 | / | -24.2 | -13.1 | / | /
CSc1ccc(OC2(C)CCN(Cc3ccc(C(C)C)cc3)C2)cc1 (stereo not given) | / | 0.9 | 12.3 | 23.5 | 0.7 | -4.1
COC(=O)[C@H]1C[C@@]2(N3CCCC3)c3ccccc3N[C@H]2N1S(C)(=O)=O | / | -6.8 | / | / | -2.1 | /
O=C(NCc1cccnc1)c1cc(C2CCCCN2S(=O)(=O)c2cccs2)on1 (stereo not given) | / | -5.7 | -6.7 | -3.4 | -2.2 | -4.5
C(=C\c1ccccc1)/CN1CCN(C(c2ccnc3ccccc23)c2nnnn2-c2ccc3c(c2)OCCO3)CC1 (stereo not given) | / | -6.2 | -6.1 | 6.8 | -2.6 | -4.3
